In ChEMBL document CHEMBL1153836, “Effects of human immunodeficiency virus protease inhibitors on the intestinal absorption of tenofovir disoproxil fumarate in vitro” (Antimicrob Agents Chemother, 2007):
Activity calls are given as the source filed them. The rule behind the calls is not given here.

What was measured:
[1] = tested on: Caco-2; assay: Increase in P-glycoprotein-mediated tenofovir disoproxil fumarate permeation from apical to basolateral side of human Caco-2 cells at 20 uM; type: cell-based
In short: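 Caco-2 monolayers were preincubated 30 min with 20 µM PI in transport buffer, then given fresh buffer with inhibitor plus TDF on the apical side. […] Duplicates; mean ± SD of three independent experiments.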

[2] = biological target: ATP-dependent translocase ABCB1 (Homo sapiens, UniProt P08183); assay: Inhibition of human MDR1-dependent accumulation of calcein-AM expressed in MDCK2 cells; type: cell-based, MDCK-II; settings: for Activity: human, mdck-ii
ATP-dependent translocase ABCB1, sequence (P08183 whole entry): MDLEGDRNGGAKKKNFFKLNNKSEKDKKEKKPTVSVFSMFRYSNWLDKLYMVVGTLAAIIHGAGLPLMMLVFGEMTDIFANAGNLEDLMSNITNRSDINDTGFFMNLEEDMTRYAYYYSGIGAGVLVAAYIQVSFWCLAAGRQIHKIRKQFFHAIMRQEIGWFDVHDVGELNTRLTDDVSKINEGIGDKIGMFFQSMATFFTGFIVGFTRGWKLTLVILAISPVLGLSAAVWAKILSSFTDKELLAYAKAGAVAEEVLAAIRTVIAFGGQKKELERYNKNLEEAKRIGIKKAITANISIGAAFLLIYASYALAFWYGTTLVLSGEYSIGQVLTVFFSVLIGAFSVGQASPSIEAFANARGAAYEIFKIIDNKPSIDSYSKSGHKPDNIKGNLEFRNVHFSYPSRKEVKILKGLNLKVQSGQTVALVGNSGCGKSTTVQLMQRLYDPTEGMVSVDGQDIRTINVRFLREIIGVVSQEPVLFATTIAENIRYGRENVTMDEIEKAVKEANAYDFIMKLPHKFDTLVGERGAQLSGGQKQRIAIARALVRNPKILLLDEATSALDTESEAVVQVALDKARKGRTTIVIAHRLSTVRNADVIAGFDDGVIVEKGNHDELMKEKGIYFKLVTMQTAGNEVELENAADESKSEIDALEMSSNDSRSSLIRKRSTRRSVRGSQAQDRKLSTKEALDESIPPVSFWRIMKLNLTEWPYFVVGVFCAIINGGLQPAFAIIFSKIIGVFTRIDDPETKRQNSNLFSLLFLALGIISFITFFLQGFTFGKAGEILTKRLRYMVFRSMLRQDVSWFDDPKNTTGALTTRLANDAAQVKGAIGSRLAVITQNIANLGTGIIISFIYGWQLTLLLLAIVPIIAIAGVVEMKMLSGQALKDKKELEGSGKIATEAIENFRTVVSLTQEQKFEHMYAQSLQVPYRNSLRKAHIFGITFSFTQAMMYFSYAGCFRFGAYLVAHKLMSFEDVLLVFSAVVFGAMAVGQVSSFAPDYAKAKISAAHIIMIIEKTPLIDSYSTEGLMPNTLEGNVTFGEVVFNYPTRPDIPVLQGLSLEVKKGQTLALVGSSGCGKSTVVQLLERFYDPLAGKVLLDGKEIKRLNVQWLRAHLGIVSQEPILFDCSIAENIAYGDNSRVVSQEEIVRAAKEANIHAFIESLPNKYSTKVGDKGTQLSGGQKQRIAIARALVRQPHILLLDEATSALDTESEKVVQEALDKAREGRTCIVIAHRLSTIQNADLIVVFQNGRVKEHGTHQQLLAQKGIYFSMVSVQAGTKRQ
In short: (§1)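 Parental and MDR1-transfected MDCKII cells received calcein-AM together with PI (seven twofold dilutions from 50 µM, no serum proteins). Intracellular calcein fluorescence was read in a 96-well format. Percent increase in fluorescence was fitted to a hyperbolic curve for IC50. Duplicates; 3–10 independent assays.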

[3] = tested on: Homo sapiens; assay: Effect on tenofovir disoproxil fumarate metabolism in ritonavir booster drug treated healthy human assessed as change in plasma AUC of tenofovir at 1000 mg, po, BID co-administered with 300 mg once daily dose of tenofovir disoproxil fumarate; type: ADME, organism-based; settings: in vivo
[4] = tested on: Homo sapiens; assay: Effect on tenofovir disoproxil fumarate metabolism in ritonavir booster drug treated healthy human assessed as change in plasma Cmax of tenofovir at 1000 mg, po, BID co-administered with 300 mg once daily dose of tenofovir disoproxil fumarate; type: ADME, organism-based; settings: in vivo
[5] = tested on: Homo sapiens; assay: Effect on tenofovir disoproxil fumarate metabolism in ritonavir booster drug treated healthy human assessed as change in plasma Cmin of tenofovir at 1000 mg, po, BID co-administered with 300 mg once daily dose of tenofovir disoproxil fumarate; type: ADME, organism-based; settings: in vivo
[6] = organism: Homo sapiens; assay: Inhibition of esterase mediated-hydrolysis of tenofovir disoproxil fumarate in human intestinal sub cellular fraction S9 at 2 uM after 30 mins
In short: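 Reactions were stopped at 30 and 60 min with 67% acetonitrile, and TDF was measured by LC/MS/MS. Degradation rate came from a single-exponential fit, expressed as percent inhibition versus DMSO. Duplicates; three to six independent experiments.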

[7] = biological target: T1, MDR1 (ABCB1, P-glycoprotein) (Homo sapiens, UniProt P08183); assay: Inhibition of human MDR1-dependent accumulation of calcein-AM expressed in MDCK2 cells at 50 uM; type: cell-based, MDCK-II; parameters: activity at 50 µM: scale not given: the % may be the effect or the level left; settings: MDCK2 cells expressing human MDR1, probe calcein-AM; in short: as §1
T1 sequence (P08183 whole entry): as above

[8] = tested on: Homo sapiens; assay: Effect on tenofovir disoproxil fumarate metabolism in ritonavir booster drug treated healthy human assessed as change in plasma AUC of tenofovir at 300 mg, po, BID co-administered with 300 mg once daily dose of tenofovir disoproxil fumarate; type: ADME, organism-based; settings: in vivo
[9] = tested on: Homo sapiens; assay: Effect on tenofovir disoproxil fumarate metabolism in ritonavir booster drug treated healthy human assessed as change in plasma Cmax of tenofovir at 300 mg, po, BID co-administered with 300 mg once daily dose of tenofovir disoproxil fumarate; type: ADME, organism-based; settings: in vivo
[10] = tested on: Homo sapiens; assay: Effect on tenofovir disoproxil fumarate metabolism in ritonavir booster drug treated healthy human assessed as change in plasma Cmin of tenofovir at 300 mg, po, BID co-administered with 300 mg once daily dose of tenofovir disoproxil fumarate; type: ADME, organism-based; settings: in vivo
[11] = tested on: Homo sapiens; assay: Effect on tenofovir disoproxil fumarate metabolism in ritonavir booster drug treated healthy human assessed as change in plasma Cmax of tenofovir at 500 mg, po, BID co-administered with 300 mg once daily dose of tenofovir disoproxil fumarate; type: ADME, organism-based; settings: in vivo
[12] = tested on: Homo sapiens; assay: Effect on tenofovir disoproxil fumarate metabolism in ritonavir booster drug treated healthy human assessed as change in plasma Cmax of tenofovir at 750 mg, po, BID co-administered with 300 mg once daily dose of tenofovir disoproxil fumarate; type: ADME, organism-based; settings: in vivo
[13] = tested on: Homo sapiens; assay: Effect on tenofovir disoproxil fumarate metabolism in ritonavir booster drug treated healthy human assessed as change in plasma Cmax of tenofovir at 800 mg, po, TID co-administered with 300 mg once daily dose of tenofovir disoproxil fumarate; type: ADME, organism-based; settings: in vivo
[14] = tested on: Homo sapiens; assay: Effect on tenofovir disoproxil fumarate metabolism in ritonavir booster drug treated healthy human assessed as change in plasma Cmin of tenofovir at 1250 mg, po, BID co-administered with 300 mg once daily dose of tenofovir disoproxil fumarate; type: ADME, organism-based; settings: in vivo
[15] = biological target: T1, MDR1 (ABCB1, P-glycoprotein); assay: Inhibition of human MDR1-dependent accumulation of calcein-AM expressed in MDCK2 cells at 20 uM; type: cell-based, MDCK-II; settings: MDCK2 cells expressing human MDR1, probe calcein-AM
[16] = tested on: Homo sapiens; assay: Effect on tenofovir disoproxil fumarate metabolism in ritonavir booster drug treated healthy human assessed as change in plasma AUC of tenofovir at 300 mg, po, QD co-administered with 300 mg once daily dose of tenofovir disoproxil fumarate; type: ADME, organism-based; settings: in vivo
[17] = tested on: Homo sapiens; assay: Effect on tenofovir disoproxil fumarate metabolism in ritonavir booster drug treated healthy human assessed as change in plasma Cmax of tenofovir at 300 mg, po, QD co-administered with 300 mg once daily dose of tenofovir disoproxil fumarate; type: ADME, organism-based; settings: in vivo
[18] = tested on: Homo sapiens; assay: Effect on tenofovir disoproxil fumarate metabolism in ritonavir booster drug treated healthy human assessed as change in plasma Cmin of tenofovir at 300 mg, po, QD co-administered with 300 mg once daily dose of tenofovir disoproxil fumarate; type: ADME, organism-based; settings: in vivo
[19] = tested on: Homo sapiens; assay: Effect on tenofovir disoproxil fumarate metabolism in ritonavir booster drug treated healthy human assessed as change in plasma AUC of tenofovir at 1400 mg, po, BID co-administered with 300 mg once daily dose of tenofovir disoproxil fumarate; type: ADME, organism-based; settings: in vivo
[20] = tested on: Homo sapiens; assay: Effect on tenofovir disoproxil fumarate metabolism in ritonavir booster drug treated healthy human assessed as change in plasma Cmax of tenofovir at 700 mg, po, BID co-administered with 300 mg once daily dose of tenofovir disoproxil fumarate; type: ADME, organism-based; settings: in vivo
[21] = tested on: Homo sapiens; assay: Effect on tenofovir disoproxil fumarate metabolism in ritonavir booster drug treated healthy human assessed as change in plasma Cmax of tenofovir at 1400 mg, po, BID co-administered with 300 mg once daily dose of tenofovir disoproxil fumarate; type: ADME, organism-based; settings: in vivo
[22] = tested on: Homo sapiens; assay: Effect on tenofovir disoproxil fumarate metabolism in ritonavir booster drug treated healthy human assessed as change in plasma Cmin of tenofovir at 1400 mg, po, BID co-administered with 300 mg once daily dose of tenofovir disoproxil fumarate; type: ADME, organism-based; settings: in vivo
[23] = tested on: Caco-2; assay: Increase in P-glycoprotein-mediated forward permeation of tenofovir disoproxil fumarate in human Caco-2 cells at 2 uM; type: cell-based
[24] = tested on: Homo sapiens; assay: Effect on tenofovir disoproxil fumarate metabolism in ritonavir booster drug treated HIV infected patient assessed as change in plasma AUC of tenofovir at 400 mg, po, BID co-administered with 300 mg once daily dose of tenofovir disoproxil fumarate; type: ADME, organism-based; settings: in vivo
[25] = tested on: Homo sapiens; assay: Effect on tenofovir disoproxil fumarate metabolism in HIV infected patient assessed as change in plasma Cmax of tenofovir at 400 mg, po, BID co-administered with 300 mg once daily dose of tenofovir disoproxil fumarate; type: ADME, organism-based; settings: in vivo
[26] = tested on: Homo sapiens; assay: Effect on tenofovir disoproxil fumarate metabolism in HIV infected patient assessed as change in plasma Cmin of tenofovir at 400 mg, po, BID co-administered with 300 mg once daily dose of tenofovir disoproxil fumarate; type: ADME, organism-based; settings: in vivo
[27] = tested on: Caco-2; assay: Ratio of permeability from basolateral to apical side over apical to basolateral side in human Caco-2 cells at 1 uM; type: ADME, cell-based; settings: caco-2, 1 µM
In short: (§2)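 Confluent Caco-2 monolayers dosed with TDF (1–1,000 µM) on the apical or basolateral side at 37°C, 5% CO2. […] Efflux ratio = B-to-A Papp / A-to-B Papp. Two independent experiments in duplicate.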

[28] = tested on: Caco-2; assay: Ratio of permeability from basolateral to apical side over apical to basolateral side in human Caco-2 cells at 1000 uM; type: ADME, cell-based; settings: caco-2, 1000 µM; in short: as §2
[29] = tested on: Caco-2; assay: Increase in P-glycoprotein-mediated forward permeation of tenofovir disoproxil fumarate in human Caco-2 cells at 10 uM; type: cell-based
[30] = organism: Homo sapiens; assay: Inhibition of esterase mediated-hydrolysis of tenofovir disoproxil fumarate in human intestinal sub cellular fraction S9 assessed as rate of tenofovir disoproxil fumarate degradation at 10 uM after 30 mins
In short: (§3)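 Human intestinal S9 at 1 mg/ml protein; TDF 2 µM incubated with or without inhibitor (10, 50 or 100 µM) at 37°C in duplicate. Reactions were stopped at 30 and 60 min with 67% acetonitrile, protein removed by centrifugation, and TDF measured by LC/MS/MS. The degradation rate came from a single-exponential-decay fit.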

[31] = organism: Homo sapiens; assay: Inhibition of esterase mediated-hydrolysis of tenofovir disoproxil fumarate in human intestinal sub cellular fraction S9 assessed as rate of tenofovir disoproxil fumarate degradation at 50 uM after 30 mins; in short: as §3
[32] = organism: Homo sapiens; assay: Inhibition of esterase mediated-hydrolysis of tenofovir disoproxil fumarate in human intestinal sub cellular fraction S9 assessed as rate of tenofovir disoproxil fumarate degradation at 100 uM after 30 mins; in short: as §3

## CC(C)(C)NC(=O)[C@@H]1C[C@@H]2CCCC[C@@H]2CN1C[C@@H](O)[C@H](Cc1ccccc1)NC(=O)[C@H](CC(N)=O)NC(=O)c1ccc2ccccc2n1
[1]
  Activity: Active
[2]
  Activity: Dose-dependent effect
[3]
  Activity: 14%
[4]
  Activity: 15%
[5]
  Activity: 23%
[6]
  Activity: Active

## CC(C)CN(C[C@@H](O)[C@H](Cc1ccccc1)NC(=O)O[C@H]1CCOC1)S(=O)(=O)c1ccc(N)cc1
[7]
  inhibition at 50 µM: ≤ 25%
[6]
  Activity: Active

## CC(C)CN(C[C@@H](O)[C@H](Cc1ccccc1)NC(=O)O[C@H]1CO[C@H]2OCC[C@H]21)S(=O)(=O)c1ccc(N)cc1
[7]; read-out: Activity
  activity at 50 µM: 15%
[2]
  IC50: > 100 µM
[8]
  Activity: 22%
[9]
  Activity: 24%
[10]
  Activity: 37%
[6]
  inhibition: < 40%

## CCC[C@@]1(CCc2ccccc2)CC(O)=C([C@H](CC)c2cccc(NS(=O)(=O)c3ccc(C(F)(F)F)cn3)c2)C(=O)O1
[11]
  Activity: -23%
[12]
  Activity: -38%

## CC(C)(C)NC(=O)[C@@H]1CN(Cc2cccnc2)CCN1C[C@@H](O)C[C@@H](Cc1ccccc1)C(=O)N[C@H]1c2ccccc2C[C@H]1O.O
[7]
  inhibition at 50 µM: ≤ 25%
[13]
  Activity: 14%
[6]
  inhibition: < 40%

## Cc1c(O)cccc1C(=O)N[C@@H](CSc1ccccc1)[C@H](O)CN1C[C@H]2CCCC[C@H]2C[C@H]1C(=O)NC(C)(C)C
[2]
  Activity: Dose-dependent effect
[14]
  Activity: 9%
[6]
  Activity: Active
[15]
  inhibition at 20 µM: 50%

## CC(C)c1nc(CN(C)C(=O)N[C@H](C(=O)N[C@@H](Cc2ccccc2)C[C@H](O)[C@H](Cc2ccccc2)NC(=O)OCc2cncs2)C(C)C)cs1
[1]
  Activity: Active
[6]
  Activity: Active

## COC(=O)N[C@H](C(=O)N[C@@H](Cc1ccccc1)[C@@H](O)CN(Cc1ccc(-c2ccccn2)cc1)NC(=O)[C@@H](NC(=O)OC)C(C)(C)C)C(C)(C)C [ATAZANAVIR]
[1]
  Activity: Active
[2]
  IC50: 67.8 µM
  Activity: Dose-dependent effect
[16]
  Activity: 37%
[17]
  Activity: 34%
[18]
  Activity: 29%
[6]
  Activity: Active

## Cc1nc(COc2ccc(C[C@H](NC(=O)O[C@H]3CO[C@H]4OCC[C@H]43)[C@H](O)CN(CC(C)C)S(=O)(=O)c3ccc4c(c3)OCO4)cc2)cs1 [BRECANAVIR]
[2]
  IC50: 24.1 µM
  Activity: Dose-dependent effect
[8]
  Activity: 32%
[9]
  Activity: 24%
[6]
  inhibition: Active
[15]
  inhibition at 20 µM: 50%

## CC(C)CN(C[C@@H](OP(=O)(O)O)[C@H](Cc1ccccc1)NC(=O)O[C@H]1CCOC1)S(=O)(=O)c1ccc(N)cc1 [FOSAMPRENAVIR]
[19]
  Activity: -15%
[20]
  Activity: -18%
[21]
  Activity: -25%
[22]
  Activity: -12%

## Cc1cccc(C)c1OCC(=O)N[C@@H](Cc1ccccc1)[C@@H](O)C[C@H](Cc1ccccc1)NC(=O)[C@H](C(C)C)N1CCCNC1=O [LOPINAVIR]
[1]
  Activity: Active
[23]
  Activity: 100%
[2]
  Activity: Dose-dependent effect
[24]
  Activity: 32%
[25]
  Activity: 15%
[26]
  Activity: 51%
[6]
  Activity: Active
[15]
  inhibition at 20 µM: 50%

## CC(C)OC(=O)OCOP(=O)(CO[C@H](C)Cn1cnc2c(N)ncnc21)OCOC(=O)OC(C)C.O=C(O)/C=C/C(=O)O [TENOFOVIR DISOPROXIL FUMARATE]
[27]
  Ratio: 25
[28]
  Ratio: 2.6
[29]
  fold change (FC): 1.4
[23]
  fold change (FC): 2.5
[30]
  Activity: 0.021 min⁻¹
[31]
  Activity: 0.016 min⁻¹
[32]
  Activity: 0.012 min⁻¹
